Laboratory results as given in paper PMC3668529 (FEBS Open Bio, 2013).
Where two headings read alike, the source gives them in different places.

Legend:
rCPT-2 [1] = biological target: T1, rCPT-2 (Rattus norvegicus, UniProt P18886); test: Isothermal titration calorimetry; assay type: binding
T1 sequence (P18886 26-658): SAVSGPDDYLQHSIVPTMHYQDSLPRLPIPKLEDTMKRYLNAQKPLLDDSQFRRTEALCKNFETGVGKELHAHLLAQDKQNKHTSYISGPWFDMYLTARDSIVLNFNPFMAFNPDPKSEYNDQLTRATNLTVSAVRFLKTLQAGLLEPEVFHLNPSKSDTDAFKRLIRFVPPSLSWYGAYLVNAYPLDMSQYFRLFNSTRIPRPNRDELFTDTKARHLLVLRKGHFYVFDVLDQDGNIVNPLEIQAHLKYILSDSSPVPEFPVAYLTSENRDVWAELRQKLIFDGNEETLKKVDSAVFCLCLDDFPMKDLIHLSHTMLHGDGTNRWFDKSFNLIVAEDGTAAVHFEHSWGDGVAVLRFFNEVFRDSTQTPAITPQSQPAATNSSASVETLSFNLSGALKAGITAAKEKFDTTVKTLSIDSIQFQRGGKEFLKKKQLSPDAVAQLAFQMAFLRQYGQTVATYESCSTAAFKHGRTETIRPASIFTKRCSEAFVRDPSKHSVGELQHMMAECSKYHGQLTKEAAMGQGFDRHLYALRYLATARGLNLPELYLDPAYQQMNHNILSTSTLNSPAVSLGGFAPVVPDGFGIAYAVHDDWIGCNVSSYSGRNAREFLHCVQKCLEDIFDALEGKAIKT
Outline: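 Inhibitor (100–300 μM, from 10 mM DMSO stock, in identical buffer) was injected in 10 μL steps. ΔH0, K and n came from a 1:1 fit, with ΔG0 and ΔS0 calculated. ΔCp0 came from runs at several temperatures. Proton transfer was tested with HEPES, Bicine or Tris buffers at pH 8 and 10 °C, fitting ΔHobs against buffer ionization enthalpy by linear regression.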

[2] = ITC demicellization of β-OG with and without co-dissolved inhibitor; assay type: physicochemical; details: for CMC / TΔSmic0 / ΔGmic0 / ΔHmic0: absence of rCPT-2
Outline: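 Syringe held 300 mM β-OG with 1% or 7.5% (v/v) DMSO, with or without 0.75 mM inhibitor, in 25 mM Tris/HCl pH 8, 150 mM NaCl, 2 mM TCEP, degassed 10 min. Injected stepwise into buffer. Initial constant heats gave ΔHdemic0 (ΔHmic0 of opposite sign). Curves simulated with a cooperative association model. CMC taken as midpoint, ΔGmic0 = RT lnCMC, ΔCp0 from linear fits of ΔHmic0 versus temperature.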

rCPT-2 [3] = biological target: T1, rCPT-2; test: rCPT-2 activity assay, spectrophotometric with DTNB; assay type: biochemical; details: diluted lysate, 30 °C, reverse reaction, no additional β-OG
Outline: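 The reverse reaction was run at 30 °C with crude Pichia pastoris lysate (30 nM enzyme) in 25 mM Tris–HCl pH 7.4, 120 mM KCl and 1 mM EDTA, without added β-OG. Substrates were 500 μM carnitine and 80 μM palmitoyl-CoA. Released CoA-SH was detected with DTNB by absorbance at 410 nm (ε 13,600 M−1 cm−1). Inhibitors were titrated from 10 mM DMSO stocks.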

rCPT-2 [4] = biological target: T1, rCPT-2; test: Binding site by X-ray crystallography and manual docking; details: crystal structures and docking models
Outline: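 Crystals were cryo-protected or oil-exchanged, flash frozen, and data collected at 100 K. Ligands were placed by manual modelling into the structure, then energy-minimised with protein atoms constrained.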

rCPT-2 [5] = biological target: T1, rCPT-2; test: Differential scanning calorimetry; assay type: binding
Outline: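 Thermal unfolding was run by DSC at a scan rate of 30 °C/h. The reference cell held buffer, with a buffer–buffer blank as baseline. Transition midpoints were read from the curves.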

rCPT-2 [6] = biological target: T1, rCPT-2; details: octanoyl-CoA as substrate, competitive; cited from earlier work
[7] = cited from earlier work

Compound: CCCCCCCCCCCCCCNC(=O)N[C@H](CC(=O)[O-])C[N+](C)(C)C [Inhibitor 4, reference compound]
- Kd (rCPT-2 [1]; ITC, 10 °C, 25 mM Tris/HCl pH 8, 1% β-OG, 1% DMSO): 10.5 ± 3.3 µM
- TΔS^0 (rCPT-2 [1]; ITC, 10 °C, Tris/HCl pH 8): -3.3 ± 0.5 kcal/mol
- ΔG^0 (rCPT-2 [1]; ITC, 10 °C, Tris/HCl pH 8): -6.5 ± 0.3 kcal/mol
- ΔH^0 (rCPT-2 [1]; ITC, 10 °C, Tris/HCl pH 8): -9.8 ± 0.7 kcal/mol
- Kd (rCPT-2 [1]; ITC, 37 °C, Tris/HCl pH 8): 20 µM
- TΔS^0 (rCPT-2 [1]; ITC, 37 °C, Tris/HCl pH 8): -3.7 kcal/mol
- ΔG^0 (rCPT-2 [1]; ITC, 37 °C, Tris/HCl pH 8): -5.9 kcal/mol
- ΔH^0 (rCPT-2 [1]; ITC, 37 °C, Tris/HCl pH 8): -9.5 kcal/mol
- sign of the reaction enthalpy (rCPT-2 [1]; Tris/HCl pH 8): exothermic
- molar heat capacity change ΔCp0 of binding (rCPT-2 [1]; Tris/HCl pH 8, temperature dependence of ΔH^0): 11 cal/mol K
- Kd (rCPT-2 [1]; read-out: dissociation constants determined by ITC): 20 µM
- effect on the CMC of β-OG ([2]; 7.5% (v/v) DMSO, compared to β-OG alone): slightly increase
- CMC ([2]; 14 °C): 35.1 mM
- TΔSmic0 ([2]; 14 °C): 3.26 kcal/mol
- ΔGmic0 ([2]; 14 °C): -1.90 kcal/mol
- CMC ([2]; 25 °C): 31.3 mM
- TΔSmic0 ([2]; 25 °C): 2.92 kcal/mol
- ΔGmic0 ([2]; 25 °C): -2.04 kcal/mol
- ΔHmic0 ([2]; 25 °C): 0.88 kcal/mol
- CMC ([2]; 30 °C): 31.0 mM
- TΔSmic0 ([2]; 30 °C): 2.66 kcal/mol
- ΔGmic0 ([2]; 30 °C): -2.08 kcal/mol
- ΔHmic0 ([2]; 30 °C): 0.57 kcal/mol
- CMC ([2]; 45 °C): 31.0 mM
- TΔSmic0 ([2]; 45 °C): 1.74 kcal/mol
- ΔGmic0 ([2]; 45 °C): -2.19 kcal/mol
- ΔHmic0 ([2]; 45 °C): -0.45 kcal/mol
- IC50 (rCPT-2 [3]): 0.38 µM
- rCPT-2 (binding site) (rCPT-2 [4]): Acylcarnitine site
- midpoint of the thermal unfolding transition of rCPT-2 (rCPT-2 [5]; 14 μM rCPT-2, 100 μM inhibitor): 49.8 °C
- total unfolding enthalpy of rCPT-2 (rCPT-2 [5]; interval 30–55 °C, protein in excess of inhibitor): 1270 kcal/mol
- stability increase of rCPT-2 (rCPT-2 [5]; with versus without inhibitor): ~3 °C

Compound: CCCCCCCCO[C@@H]1O[C@H](CO)[C@@H](O)[C@H](O)[C@H]1O [β-OG, β-octyl glucoside]
- CMC ([2]; 14 °C): 32.8 mM
- TΔSmic0 ([2]; 14 °C): 3.27 kcal/mol
- ΔGmic0 ([2]; 14 °C): -1.94 kcal/mol
- ΔHmic0 ([2]; 14 °C): 1.33 kcal/mol
- CMC ([2]; 30 °C): 27.8 mM
- TΔSmic0 ([2]; 30 °C): 2.75 kcal/mol
- ΔGmic0 ([2]; 30 °C): -2.15 kcal/mol
- ΔHmic0 ([2]; 30 °C): 0.60 kcal/mol
- CMC ([2]; 37 °C): 28.6 mM
- TΔSmic0 ([2]; 37 °C): 2.34 kcal/mol
- ΔGmic0 ([2]; 37 °C): -2.18 kcal/mol
- ΔHmic0 ([2]; 37 °C): 0.16 kcal/mol
- ΔHmic0 ([2]; 45 °C): -0.54 kcal/mol
- molar heat capacity change of micelle formation ΔCp0 ([2]; slopes of ΔHmic0 versus temperature, with and without inhibitors): −60 to −90 cal/mol K
- Ki (rCPT-2 [6]): 15000 µM

Compound: cinnamycin
- binding constants of the PE–cinnamycin complex, times smaller in the β-OG environment [7]: 10–100 times
- free energy of binding ΔG^0, less negative in β-OG micelles than in the aqueous phase [7]: 1 to 2.5 kcal/mol
